The source of these data is ChEMBL document CHEMBL4138109, “Synthesis and structure-activity relationships of novel fused ring analogues of Q203 as antitubercular agents” (Eur J Med Chem, 2017).

Converted amounts (≈) assume the structure as drawn.

Data set [1] deals with Mycobacterium tuberculosis. In words: Antimycobacterial activity against GFP expressing Mycobacterium tuberculosis H37Rv assessed as reduction in bacterial replication in culture broth medium. It is filed as functional. The procedure, abridged:
(§1)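 H37Rv expressing GFP, grown either in liquid broth (extracellular) or inside macrophages (intracellular). The value is MIC80, the lowest concentration that inhibits growth by 80%, averaged from two independent measurements.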

Data set [2] is described as follows: Half life in rat liver microsomes. It is filed as ADME, microsome. In general terms: Microsomes from liver hold many membrane-bound enzymes, among them those of drug oxidation.
Data set [3] relates to Mycobacterium tuberculosis. In words: Antimycobacterial activity against GFP expressing Mycobacterium tuberculosis H37Rv infected in mouse RAW264.7 cells assessed as reduction in bacterial replication after 5 days by confocal microscopic method. It is filed as functional. As to conditions: 120 h. An outline of the steps: as §1
The nature of data set [4]: Half life in human liver microsomes. The class given is ADME, microsome.
Data set [5] in a line: Half life in mouse at 10 mg/kg, po. It is filed as ADME, organism-based. Particulars: in vivo. An outline of the steps:
(§2)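 Mice received a single intravenous dose of 2 mg/kg or an oral dose of 10 mg/kg. Drug concentrations were measured in plasma, with sampling that extended to 24 h, and the pharmacokinetic parameters were derived from the plasma concentration–time profiles.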

Data set [6] is described as follows: Half life in mouse at 2 mg/kg, iv. The class given is ADME, organism-based. As to conditions: in vivo. The procedure, abridged:
as §2

A short description of data set [7]: Oral bioavailability in mouse at 10 mg/kg. The class given is ADME, organism-based. As to conditions: in vivo. An outline of the steps:
as §2

Data set [8] is described as follows: Volume of distribution at steady state in mouse at 2 mg/kg, iv. As to conditions: in vivo, read-out: Vdss. The class given is ADME, organism-based. An outline of the steps: as §2
Data set [9] can be described thus: AUC (0 to infinity) in mouse at 10 mg/kg, po. The class given is ADME, organism-based. More on the design: dose 10 mg/kg, route oral, time infinity. As to conditions: in vivo. An outline of the steps:
as §2

Data set [10] in a line: Clearance in mouse at 2 mg/kg, iv. The class given is ADME, organism-based. Particulars: in vivo. An outline of the steps:
as §2

Data set [11] is described as follows: Tmax in mouse at 10 mg/kg, po. The class given is ADME, organism-based. As to conditions: in vivo. The procedure, abridged: as §2
Data set [12] in a line: Cmax in mouse at 10 mg/kg, po. The arrangement: dose 10 mg/kg, route oral. As to conditions: in vivo. The class given is ADME, organism-based. The procedure, abridged: as §2

As for `CCc1nc2ccc(Cl)cn2c1C(=O)NCc1ccc2oc(-c3ccc(F)cc3)nc2c1`, the MIC80 amounted to 0.009 µM (≈ 0.00404 µg/mL) in data set [1] and 0.003 µM (≈ 0.00135 µg/mL) in data set [3]. For the same compound, the half-life in data set [2] was 54.3 min; in data set [4], 25.6 min.
As to `CCc1nc2cc(Cl)ccn2c1C(=O)NCc1ccc2ccccc2c1`, the MIC80 was found to be 0.12 µM (≈ 0.0437 µg/mL) in data set [1] and 1 µM (≈ 0.364 µg/mL) in [3]. The half-life in data set [2] is 6.3 min; in [4], 23.7 min.
Taken in the same sequence, the figures for `CCc1nc2cc(Cl)ccn2c1C(=O)NCc1ccc2oc(C3CCCCC3)nc2c1` were 0.082 µM (≈ 0.0358 µg/mL), 0.082 µM (≈ 0.0358 µg/mL), 9.5 min and 10.2 min.
The corresponding values for `CCc1nc2ccc(Cl)cn2c1C(=O)NCc1ccc2oc(-c3ccc(OC(F)(F)F)cc3)nc2c1` are 0.027 µM (≈ 0.0139 µg/mL), 0.009 µM (≈ 0.00463 µg/mL), more than 120 min and more than 120 min.
Regarding `CCc1nc2cc(Cl)ccn2c1C(=O)NCc1ccc2oc(CN3CCOCC3)nc2c1`, the MIC80 in data set [1] was found to be 13.7 µM (≈ 6.22 µg/mL); in [3] it was 6.67 µM (≈ 3.03 µg/mL). Further, the half-life in data set [2] was 18.9 min; in [4] it was 23.2 min.
The corresponding values for `CCc1nc2ccc(Cl)cn2c1C(=O)NCc1ccc2oc(C)nc2c1` are 0.2 µM (≈ 0.0738 µg/mL), 0.082 µM (≈ 0.0302 µg/mL), 5.8 min and 32.2 min.
Taken in the same sequence, the figures for `CCc1nc2cc(Cl)ccn2c1C(=O)NCc1ccc2oc(-c3ccc(F)cc3)nc2c1` were 0.082 µM (≈ 0.0368 µg/mL), 0.74 µM (≈ 0.332 µg/mL), more than 120 min and 103 min.
The corresponding values for `CCc1nc2ccc(Cl)cn2c1C(=O)NCc1ccc2c(c1)OCO2` are 0.082 µM (≈ 0.0293 µg/mL), 0.009 µM (≈ 0.00322 µg/mL), 2.1 min and 7.4 min.
Consider `CCc1nc2ccc(Cl)cn2c1C(=O)NCc1ccc2ccccc2c1`, for which the results for the MIC80 in data set [1] and in data set [3] were 0.031 µM (≈ 0.0113 µg/mL) and 0.062 µM (≈ 0.0226 µg/mL), respectively. For the same compound, the half-life came out at 3.1 min in data set [2] and 6.9 min in [4].
`CCc1nc2cc(Cl)ccn2c1C(=O)NCc1ccc2oc(-c3ccc(OC(F)(F)F)cc3)nc2c1`: the MIC80 in [1] is 0.009 µM (≈ 0.00463 µg/mL); in data set [3], less than 0.001 µM. For the same compound, the half-life was 36.3 h in data set [5], 1080 min in data set [6], more than 120 min in data set [2] and more than 120 min in data set [4]. Moreover, the bioavailability in data set [7] turned out to be 40.1%. Besides, the Vd in [8] was determined as 1.2 L/kg. For the same compound, the AUC(0-inf) in [9] was 116 µg·h/mL. In data set [10], the clearance worked out at 0.6 mL/min/kg. The Tmax in data set [11] was determined as 60 min. Moreover, in data set [12], the Cmax worked out at 5560 ng/mL.
Take `CCc1nc2ccc(Cl)cn2c1C(=O)NCc1ccc2oc(C3CCCCC3)nc2c1`: the MIC80 in data set [1] and in [3] was 0.082 µM (≈ 0.0358 µg/mL) each time. Also, the half-life in [2] was determined as 5.2 min; in data set [4], 17 min.
As for `CCc1nc2ccc(Cl)cn2c1C(=O)NCc1ccc2oc(CN3CCOCC3)nc2c1`, the figures for the MIC80 in data set [1] and in data set [3] were 2.67 µM (≈ 1.21 µg/mL) and 2.22 µM (≈ 1.01 µg/mL), respectively. In addition, the half-life in [2] stood at 14.1 min; in data set [4], 17 min.
The corresponding values for `CCc1nc2cc(Cl)ccn2c1C(=O)NCc1ccc2oc(C)nc2c1` are 1.53 µM (≈ 0.564 µg/mL), 0.74 µM (≈ 0.273 µg/mL), 10.3 min and more than 120 min.
Consider `NNC(=O)c1ccncc1` [ISONIAZID], for which the MIC80 in data set [1] amounted to 0.49 µM (≈ 0.0672 µg/mL); in data set [3], 0.2 µM (≈ 0.0274 µg/mL).
Consider `CCc1nc2ccc(Cl)cn2c1C(=O)NCc1ccc(N2CCC(c3ccc(OC(F)(F)F)cc3)CC2)cc1` [TELACEBEC], for which the values for the MIC80 in data set [1] and in [3] were 0.004 µM (≈ 0.00223 µg/mL) and 0.001 µM (≈ 0.000557 µg/mL), respectively.

The term MIC80 denotes an inhibitory concentration at the 80% level, which refers to growth in some studies and to a panel of isolates in others. One may read the half-life as the time in which the quantity being followed falls by half. High values mean slow loss, low ones fast loss. As usually defined, the bioavailability is dose-corrected exposure relative to a reference, in per cent. A high value points to much systemic uptake. The term AUC(0-inf) denotes the area under the concentration-time curve extrapolated to infinity. Low values mean low exposure, high ones high exposure. A word on the clearance: it is the volume of plasma or blood freed of the substance per unit of time. A low value points to a low capacity for elimination. Usually Tmax stands for the time from dosing to the highest level. The term Cmax denotes the maximum level reached in the sampled fluid or tissue.
